Results from different studies.
Compare with care: the assays were run in different laboratories.
Target: Ribosomal protein S6 kinase beta-1 (RPS6KB1, Homo sapiens, UniProt P23443)

COc1cc(Nc2ncc(F)c(Nc3ccc4c(n3)NC(=O)C(C)(C)O4)n2)cc(OC)c1OC gave an inhibition of 81% (binding; 10 µM).
CC(C)(C)c1cc(C=C(C#N)C#N)cc(Br)c1O has a remaining activity of 91.3% (enzyme activity, inhibitor; 0.5 µM).
With Cn1cc(-c2cc(F)cc(N3CCn4c(cc5c4CCCC5)C3=O)c2CO)cc(Nc2ccc(N3CCN(C4COC4)CC3)cn2)c1=O the inhibition was 10% (enzyme activity, inhibitor; 0.1 µM).
C#Cc1n[nH]c2c(-c3cn([C@@H](C)c4ccccn4)c(=O)[nH]c3=O)cc(F)cc12 has an inhibition of 10.2% (enzyme activity, inhibitor; 0.1 µM).
The remaining binding of Cc1nn(C)cc1-c1nc2c(N3CCN(Cc4ccc(Cl)cc4)CC3)c(Cl)cnc2[nH]1 is reported as 92% (binding, competition with immobilised ligand; 1 µM).
For COc1ncccc1-c1cnn2ccc(N3CCN(C(=O)OC(C)C)CC3)nc12, the remaining binding was 100% (binding, competition with immobilised ligand; 1 µM).
N#CC1(c2ccccn2)CCN(Cc2cc(C(=O)O)c(=O)n3ccccc23)CC1 gave a remaining binding of 96% (cell-free assay, competition with immobilised ligand; 1 µM).
The inhibition of C#Cc1n[nH]c2c(-c3cn([C@@H](C)c4ccccc4)c(=O)[nH]c3=O)cc(F)cc12 is reported as 18.6% (enzyme activity, inhibitor; 0.1 µM).
Cn1cc(-c2cccc(N3CCc4c(sc5c4CC(C)(C)C5)C3=O)c2CO)cc(Nc2ccncn2)c1=O has an inhibition of 5% (enzyme activity, inhibitor; 1 µM).
With Cn1cncc1[C@@](O)(COc1ccc(C#N)cc1-c1ccc(OC(F)(F)F)cc1)c1ccc(C#N)cc1 the remaining binding was 94% (cell-free assay, competition with immobilised ligand; 1 µM).
For O=c1[nH]c2ccccc2n1C1CCN(Cc2ccc(-c3[nH]c4cc5ncnc5cc4nc3-c3ccccc3)cc2)CC1, the remaining signal was 101% (cell-free assay; 0.5 µM).
Nc1ncc(-c2nc(N3CCOCC3)nc(N3CCOCC3)n2)c(C(F)F)n1 has a remaining binding of 76% (binding, competition with immobilised ligand; 10 µM).
